This passage reports IC50 and Activity results from ChEMBL document CHEMBL2346613, “Synthesis of indazole based diarylurea derivatives and their antiproliferative activity against tumor cell lines” (Bioorg Med Chem Lett, 2013).

The test system of one data set is MDA-MB-231. The data set can be described thus: Cytotoxicity against human MDA-MB-231 cells after 72 hrs by MTT assay. The class given is functional, cell-based. The conditions noted are these: MDA-MB-231, 72 h. The essentials:
(§1)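 Cells were kept in RPMI-1640 or DMEM with 10% heat-inactivated FBS, penicillin–streptomycin, 2 mM glutamine and 10 mM HEPES at 37 °C, 5% CO2. They were trypsinized, seeded at 3 × 10³ per well and allowed 24 h before exposure to a range of concentrations for 72 h. MTT (5 mg/mL stock) was added for 4 h, absorbance read at 570 nm, and IC50 calculated.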
On the technique in general: Tetrazolium assays rely on reduction of a dye to a coloured formazan, in cell work by metabolically active cells.

The subject of the next data set is Bel-7402. The experiment in a line: Cytotoxicity against human Bel7402 cells after 72 hrs by MTT assay. The data set is classed as functional, cell-based. The conditions noted are these: Bel-7402, 72 h. The method, boiled down: as §1
The subject of a further data set is SGC-7901. The data set can be described thus: Cytotoxicity against human SGC7901 cells after 72 hrs by MTT assay. The class given is functional, cell-based. The conditions noted are these: SGC-7901, 72 h. The essentials:
as §1

A further data set deals with HepG2. The data set can be described thus: Cytotoxicity against human HepG2 cells after 72 hrs by MTT assay. The conditions noted are these: HepG2, 72 h. The class given is functional, cell-based. The essentials:
as §1

In a further data set the test system is HT-29. The data set can be described thus: Cytotoxicity against human HT-29 cells after 72 hrs by MTT assay. The data set is classed as functional, cell-based. The conditions noted are these: HT-29, 72 h. The method, boiled down:
as §1

The test system of another data set is LoVo. The data set can be described thus: Cytotoxicity against human LoVo cells after 72 hrs by MTT assay. The data set is classed as functional, cell-based. The essentials:
as §1

The next data set concerns OS-RC-2. The data set can be described thus: Cytotoxicity against human OS-RC2 cells after 72 hrs by MTT assay. The class given is functional, cell-based. The conditions noted are these: OS-RC-2, 72 h. The essentials: as §1
The next data set has as its system A549. The data set can be described thus: Cytotoxicity against human A549 cells after 72 hrs by MTT assay. The class given is functional, cell-based. The conditions noted are these: A549, 72 h. The method, boiled down: as §1
The next data set deals with NCI-H460. The experiment in a line: Cytotoxicity against human NCI-H460 cells after 72 hrs by MTT assay. The data set is classed as functional, cell-based. The conditions noted are these: NCI-H460, 72 h. The essentials:
as §1

For data set [1], the system named is Mus musculus. The data set can be described thus: Acute toxicity against mouse at 2000 mg/kg, po administered as single dose. Set-up: dose 2000 mg/kg, route oral. The data set is classed as organism-based. The conditions noted are these: in vivo. The essentials:
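Mice received one oral dose, and the read-out was any sign of toxicity. The highest dose given without signs was recorded as the tolerated single oral dose.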

In data set [2] the test system is Mus musculus. The experiment in a line: Toxicity against mouse at 1460 mg/kg, po administered as single dose. Set-up: dose 1460 mg/kg, route oral. The class given is organism-based. The conditions noted are these: in vivo. The essentials:
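Acute toxicity was tested in mice by a single oral dose, with doses up to 2000 mg/kg. Animals were watched for any sign of toxicity.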

With `O=C(Nc1ccc(-n2ncc3cccnc32)cc1)Nc1ccc(Cl)c(C(F)(F)F)c1`, the IC50 in the data set with MDA-MB-231 is greater than 32 µM; in the data set with Bel-7402 it was 20.9 µM; in the data set with SGC-7901, greater than 32 µM; in the data set on HepG2 it was greater than 32 µM; with HT-29, greater than 32 µM; with LoVo it was 32 µM. The figures for the half-inhibitory concentration (IC50) with OS-RC-2, in the data set on A549 and in the data set with NCI-H460 were greater than 32 µM, greater than 32 µM and 16.6 µM, respectively.

In the case of `O=C(Nc1ccc(-n2ncc3ccncc32)cc1)Nc1ccc(Cl)c(C(F)(F)F)c1`, the IC50 was greater than 32 µM in the data set on MDA-MB-231; 4 µM in the data set with Bel-7402; greater than 32 µM with SGC-7901; 16 µM in the data set with HepG2; 29.5 µM in the data set on HT-29; 7.1 µM in the data set with LoVo. Also, the half-inhibitory concentration (IC50) is greater than 32 µM in the data set on OS-RC-2, 10.6 µM in the data set on A549 and 4.8 µM in the data set with NCI-H460.

For the compound `O=C(Nc1ccc(-n2ncc3cnccc32)cc1)Nc1ccc(Cl)c(C(F)(F)F)c1`, the IC50 in the data set on MDA-MB-231 is 16 µM; in the data set on Bel-7402 it was 2.7 µM; in the data set with SGC-7901, 22.6 µM; with HepG2 it was 4 µM; in the data set on HT-29 it was 10.5 µM; with LoVo, 8 µM. The IC50 is greater than 32 µM with OS-RC-2, 3.4 µM in the data set on A549 and 1.4 µM in the data set with NCI-H460.

Regarding `O=C(Nc1ccc(-n2ncc3ccccc32)cc1)Nc1ccc(Cl)c(C(F)(F)F)c1`, the 50% inhibitory concentration (IC50) was 5 µM in the data set with MDA-MB-231; 10.6 µM with Bel-7402; greater than 32 µM in the data set on SGC-7901; 8 µM with HepG2; 18.2 µM with HT-29; 8.7 µM in the data set with LoVo. In addition, the IC50 with OS-RC-2 was found to be 32 µM; with A549, 9.9 µM; in the data set with NCI-H460 it was 5.5 µM.

As to `O=C(Nc1ccc(-n2ncc3c(Cl)cccc32)cc1)Nc1ccc(Cl)c(C(F)(F)F)c1`, the half-inhibitory concentration (IC50) in the data set with MDA-MB-231 was found to be 1.6 µM; in the data set on Bel-7402, 2 µM; with SGC-7901, 4.6 µM; in the data set on HepG2, 1.9 µM; with HT-29 it was 4.6 µM; in the data set on LoVo it was 3.6 µM. The values for the concentration for half-maximal inhibition (IC50) in the data set with OS-RC-2, in the data set with A549 and in the data set on NCI-H460 were 3.1 µM, 3.1 µM and 1.3 µM, respectively. For the same compound, in the data set with Mus musculus [1], the Activity entry was “Non-toxic”.

As to `O=C(Nc1ccc(-n2ncc3c(Br)cccc32)cc1)Nc1ccc(Cl)c(C(F)(F)F)c1`, the IC50 with MDA-MB-231 stood at 7.7 µM; with Bel-7402 it was 1.3 µM; in the data set on SGC-7901 it was 16.6 µM; with HepG2, 2.5 µM; in the data set with HT-29, 4 µM; in the data set on LoVo, 1.7 µM. Besides, the figures for the IC50 with OS-RC-2, in the data set on A549 and with NCI-H460 were 9.9 µM, 2.3 µM and 1.3 µM, respectively.

For the compound `O=C(Nc1ccc(-n2ncc3c(F)cccc32)cc1)Nc1ccc(Cl)c(C(F)(F)F)c1`, the IC50 in the data set on MDA-MB-231 turned out to be 3.1 µM; in the data set on Bel-7402, 16 µM; in the data set with SGC-7901, 32 µM; with HepG2, 29.5 µM; with HT-29, 8.2 µM; with LoVo, 9.8 µM. Besides, the IC50 in the data set with OS-RC-2 was found to be 32 µM; with A549, 3.8 µM; with NCI-H460, 3.4 µM.

As for `COc1cccc2c1cnn2-c1ccc(NC(=O)Nc2ccc(Cl)c(C(F)(F)F)c2)cc1`, the half-inhibitory concentration (IC50) in the data set on MDA-MB-231 is 1.2 µM; in the data set on Bel-7402, 2.9 µM; in the data set with SGC-7901, 29.8 µM; with HepG2, 4 µM; with HT-29, greater than 32 µM; in the data set with LoVo, greater than 32 µM. The IC50 amounted to 28.8 µM in the data set on OS-RC-2, 3.7 µM in the data set on A549 and 2.2 µM with NCI-H460.

As for `CNC(=O)c1cc(Oc2ccc(NC(=O)Nc3ccc(Cl)c(C(F)(F)F)c3)cc2)ccn1` [SORAFENIB], the Activity entry in the data set with Mus musculus [2] was “Non-toxic”. Also, the IC50 with MDA-MB-231 is 2 µM; in the data set on Bel-7402, 5.8 µM; with SGC-7901, 6.9 µM; in the data set with HepG2 it was 4 µM; in the data set on HT-29, 4 µM; in the data set with LoVo, 3.3 µM. Further, the IC50 turned out to be 16 µM in the data set on OS-RC-2, 4 µM in the data set on A549 and 3.9 µM in the data set with NCI-H460.

In the case of `O=C(Nc1ccc(-n2ncc3c(C(F)(F)F)cccc32)cc1)Nc1ccc(Cl)c(C(F)(F)F)c1`, the concentration for half-maximal inhibition (IC50) with MDA-MB-231 was 2 µM; in the data set with Bel-7402, 16 µM; with SGC-7901 it was greater than 32 µM; in the data set on HepG2 it was 8 µM; in the data set on HT-29 it was 2.9 µM; in the data set with LoVo, 3 µM. Besides, the IC50 is greater than 32 µM in the data set with OS-RC-2, 3 µM with A549 and 1.6 µM with NCI-H460. The Activity result in the data set on Mus musculus [1] is “Non-toxic”.

As for `O=C(Nc1ccc(-n2ncc3c(Cl)cccc32)cc1)Nc1ccc(C(F)(F)F)cc1`, the IC50 in the data set on MDA-MB-231 was found to be 2.7 µM; with Bel-7402, 8 µM; with SGC-7901, 6 µM; in the data set on HepG2 it was 6.7 µM; in the data set with HT-29, 1 µM; in the data set on LoVo, 5.1 µM. The IC50 in the data set with OS-RC-2 turned out to be 4.6 µM; with A549 it was 6 µM; in the data set with NCI-H460 it was 6.8 µM.

Turning to `O=C(Nc1ccc(-n2ncc3c(C(F)(F)F)cccc32)cc1)Nc1ccc(C(F)(F)F)cc1`, the IC50 in the data set on MDA-MB-231 was found to be 2 µM; in the data set on Bel-7402, 1 µM; in the data set with SGC-7901, 4 µM; with HepG2, 1 µM; in the data set on HT-29 it was 3.3 µM; in the data set with LoVo, 2.2 µM. In addition, the concentration for half-maximal inhibition (IC50) in the data set with OS-RC-2 was 4 µM; with A549, 0.8 µM; in the data set with NCI-H460 it was 0.8 µM. Besides, the Activity entry in the data set on Mus musculus [1] is “Non-toxic”.

Regarding `CNc1cccc2c1cnn2-c1ccc(NC(=O)Nc2ccc(Cl)c(C(F)(F)F)c2)cc1`, the IC50 with MDA-MB-231 amounted to 3.6 µM; with Bel-7402, 5 µM; with SGC-7901, 6.9 µM; in the data set with HepG2, 3 µM; in the data set on HT-29 it was 5.9 µM; in the data set with LoVo it was 6.3 µM. In addition, the IC50 with OS-RC-2 was 10.6 µM; in the data set with A549, 4.9 µM; with NCI-H460, 2.6 µM.

As for `Cc1cccc2c1cnn2-c1ccc(NC(=O)Nc2ccc(Cl)c(C(F)(F)F)c2)cc1`, the IC50 was found to be 2.3 µM in the data set on MDA-MB-231; 6.7 µM in the data set with Bel-7402; 14.2 µM with SGC-7901; 4 µM with HepG2; 32 µM in the data set with HT-29; 3.9 µM with LoVo. For the same compound, the concentration for half-maximal inhibition (IC50) with OS-RC-2 amounted to 32 µM; in the data set with A549, 5.5 µM; with NCI-H460, 2.5 µM.

As a reminder, the IC50 is the concentration that gives 50% inhibition.
